Drawing on ChEMBL document CHEMBL1132643, “Novel inhibitors of Erm methyltransferases from NMR and parallel synthesis” (J Med Chem, 1999), this text covers Kd and Ki for 29 compounds.

pKd, pKi: −log10 of the molar value. Where only a bound is given, the exact number is not on record here.

Sequence of rRNA adenine N-6-methyltransferase (Bacillus subtilis, UniProt P13956) (P13956 whole entry): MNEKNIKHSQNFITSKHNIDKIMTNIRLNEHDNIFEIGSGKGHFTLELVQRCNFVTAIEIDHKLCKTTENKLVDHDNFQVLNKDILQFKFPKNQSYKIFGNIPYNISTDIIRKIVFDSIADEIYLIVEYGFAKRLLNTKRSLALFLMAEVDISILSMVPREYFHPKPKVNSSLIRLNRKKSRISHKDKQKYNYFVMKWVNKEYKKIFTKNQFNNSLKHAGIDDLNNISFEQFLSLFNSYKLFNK

Molecular target in one experiment: not listed separately
In words: The binding affinity towards N-labeled Erythromycin-resistant ErmAM methylase evaluated by NMR. The method, boiled down:
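Uniformly 15N-labeled ErmAM, 0.3 mM in H2O/D2O 9:1 with 20 mM BisTris, 10 mM DTT, pH 6.5. Ligand added in perdeuterated DMSO. Sensitivity-enhanced 15N HSQC run at 30 °C with and without ligand, screening at 1.0 mM. KD from chemical shift changes versus ligand concentration, fit to a single-site model by least-squares grid search.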
Compound `CSc1nc(N)nc(N)n1` gave a pKd of 3.00.

`c1cnc2[nH]ccc2c1`: the pKd is 2.89.

Molecular target in another experiment: not listed separately
In words: The binding affinity towards ErmAM methylase identified by NMR.
Consider `Nc1nc(N)nc(N2CCCCC2)n1`, for which the negative logarithm of the Kd (pKd) was 2.30.

In turn, `Nc1nc(NC2CCCCC2)nc(-c2ccc(O)cc2)n1` had a pKd of 3.51.

`Nc1nc(N)nc(-c2ccc(O)cc2)n1`: the pKd was 1.92.

The next experiment concerns the target rRNA adenine N-6-methyltransferase (Bacillus subtilis, UniProt P13956). In words: Inhibitory activity against ErmC methylase. The method, boiled down:
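ErmC′ (143 nM) preincubated with compound, in duplicate, 15 min at room temperature in 50 mM Tris pH 7.5, 40 mM KCl, 4 mM MgCl2, 10 mM DTT. Started with 250 nM S-adenosyl-L-[methyl-3H]methionine and 80 nM E. coli rRNA, 2 h room temperature. Stopped with 10% TCA/100 mM KCl, filtered, washed. Precipitated counts taken as percent inhibition versus no-inhibitor wells, and IC50 read from concentration curve.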
`Nc1cccc(-c2nc(N)nc(NC3Cc4ccccc4C3)n2)c1`: the pKi is 5.00.

`C[C@@H](Nc1nc(N)nc(N2CCCCC2)n1)c1ccccc1` gave a pKi of less than 4.00.

In turn, `COc1ccc2c(c1)CC(Nc1nc(N)nc(N3CCCCC3)n1)C2` (configuration not stated) showed a pKi of 4.12.

`c1ccc2c(c1)CC(Nc1ncnc(N3CCCCC3)n1)C2`: the pKi was less than 4.00.

On to `Nc1nc(NC2CCCCC2)nc(NC2Cc3ccccc3C2)n1`, for which the pKi is less than 4.00.

Compound `Nc1nc(NC2Cc3ccccc3C2)nc(N2CCCC(CO)C2)n1` (configuration not stated) showed a negative-log Ki (pKi) of less than 4.00.

Compound `Nc1nc(NC2Cc3ccccc3C2)nc(C2CCCCC2)n1` had a pKi of less than 4.00.

The compound `Nc1nc(NC2Cc3ccccc3C2)nc(N2CCCCC2)n1` gave a pKi of 4.12.

`Nc1nc(NC2Cc3ccc(F)cc3C2)nc(N2CCCCC2)n1` (configuration not stated) gave a pKi of 4.43.

As to `Nc1nc(Nc2ccccc2)nc(N2CCCCC2)n1`, the pKi was less than 4.00.

With `Nc1ccc(-c2cc(NC3Cc4ccccc4C3)nc(N)n2)cc1`, the pKi is less than 4.00.

Consider `CN(c1nc(N)nc(N2CCCCC2)n1)C1CCCCC1`, for which the pKi is less than 4.00.

Turning to `Nc1nc(NC2Cc3ccccc3C2)nc(N2CCC(C(=O)NCCc3c[nH]c4ccccc34)CC2)n1`, the negative logarithm of the Ki (pKi) was 4.70.

`Nc1nc(NC2CCCCC2)nc(N2CCCCC2)n1` gave a pKi of less than 4.00.

`Nc1nc(NC2Cc3ccccc3C2)cc(-c2ccc(NCCCc3ccccc3O)cc2)n1` had a pKi of 4.90.

For the compound `Nc1nc(N2CCCCC2)nc(N2CCCCC2)n1`, the pKi was less than 4.00.

`Nc1nc(NC2Cc3ccccc3C2)nc(N2CCC(C(=O)O)CC2)n1` had a pKi of less than 4.00.

Consider `Nc1nc(NC2CCc3ccccc32)nc(N2CCCCC2)n1` (configuration not stated), for which the pKi is less than 4.00.

As for `CSc1nc(N)nc(NC2Cc3ccccc3C2)n1`, the pKi was less than 4.00.

On to `Nc1ccc(-c2nc(N)nc(NC3Cc4ccccc4C3)n2)cc1`, for which the pKi is less than 4.30.

On to `Oc1nc(NC2Cc3ccccc3C2)nc(N2CCCCC2)n1`, for which the pKi was less than 4.00.

Take `Nc1nc(NC2Cc3ccccc3C2)nc(N2CCC(CO)CC2)n1`: the pKi is 4.12.

In turn, `Nc1nc(NCCCc2c(O)cc(Cl)cc2Cl)nc(NC2Cc3ccccc3C2)n1` had a pKi of less than 4.00.

The target in a further experiment is T1, rRNA adenine N-6-methyltransferase (Streptococcus pneumoniae, UniProt P21236).
T1 sequence (P21236 whole entry): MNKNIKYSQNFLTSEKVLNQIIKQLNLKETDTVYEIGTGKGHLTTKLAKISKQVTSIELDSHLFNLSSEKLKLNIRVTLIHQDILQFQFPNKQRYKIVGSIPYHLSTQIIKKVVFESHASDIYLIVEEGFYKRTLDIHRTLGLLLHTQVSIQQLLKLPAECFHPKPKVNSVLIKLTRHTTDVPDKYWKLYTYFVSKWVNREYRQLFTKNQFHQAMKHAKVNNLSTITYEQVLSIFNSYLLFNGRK
In words: Inhibitory activity against ErmAM methylase. The method, boiled down:
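Radiometric methyltransferase assay in 50 mM Tris pH 7.5, 100 mM KCl, 4 mM MgCl2, 1 mM DTT with 95 nM ErmAM. Enzyme was preincubated with compound for 15 min at room temperature, in duplicate. Reaction was then started with 250 nM S-adenosyl-L-[methyl-3H]methionine and 80 nM E. coli rRNA and run 2 h at room temperature. It was stopped with 10% TCA/100 mM KCl on ice. TCA-precipitated counts were read after filtration. IC50 was taken from percent inhibition versus control plotted against concentration.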
For the compound `Nc1cccc(-c2nc(N)nc(NC3Cc4ccccc4C3)n2)c1`, the pKi was 5.40.

Take `C[C@@H](Nc1nc(N)nc(N2CCCCC2)n1)c1ccccc1`: the pKi is less than 4.00.

Turning to `COc1ccc2c(c1)CC(Nc1nc(N)nc(N3CCCCC3)n1)C2` (configuration not stated), the pKi was 5.22.

For `c1ccc2c(c1)CC(Nc1ncnc(N3CCCCC3)n1)C2`, the pKi is less than 4.12.

`Nc1ncnc2c1ncn2[C@@H]1O[C@H](CSCC[C@H](N)C(=O)O)[C@@H](O)[C@H]1O` [S-ADENOSYLHOMOCYSTEINE]: the pKi is 4.40.

Compound `Nc1nc(NC2CCCCC2)nc(NC2Cc3ccccc3C2)n1` showed a pKi of less than 4.00.

In turn, `Nc1nc(NC2Cc3ccccc3C2)nc(N2CCCC(CO)C2)n1` (configuration not stated) gave a pKi of 4.90.

Take `Nc1nc(NC2Cc3ccccc3C2)nc(C2CCCCC2)n1`: the pKi is 4.60.

`Nc1nc(NC2Cc3ccccc3C2)nc(N2CCCCC2)n1`: the pKi is 5.10.

The compound `Nc1nc(NC2Cc3ccc(F)cc3C2)nc(N2CCCCC2)n1` (configuration not stated) had a pKi of 5.52.

`Nc1nc(Nc2ccccc2)nc(N2CCCCC2)n1` showed a pKi of less than 4.00.

Take `Nc1ccc(-c2cc(NC3Cc4ccccc4C3)nc(N)n2)cc1`: the pKi is 4.12.

Consider `CN(c1nc(N)nc(N2CCCCC2)n1)C1CCCCC1`, for which the pKi was less than 4.00.

In turn, `Nc1nc(NC2Cc3ccccc3C2)nc(N2CCC(C(=O)NCCc3c[nH]c4ccccc34)CC2)n1` gave a pKi of 5.70.

For the compound `Nc1nc(NC2CCCCC2)nc(N2CCCCC2)n1`, the pKi is 4.12.

Turning to `Nc1nc(NC2Cc3ccccc3C2)cc(-c2ccc(NCCCc3ccccc3O)cc2)n1`, the pKi was 5.12.

For `Nc1nc(N2CCCCC2)nc(N2CCCCC2)n1`, the pKi was less than 4.00.

Compound `Nc1nc(NC2Cc3ccccc3C2)nc(N2CCC(C(=O)O)CC2)n1` showed a pKi of less than 4.00.

The compound `Nc1nc(NC2CCc3ccccc32)nc(N2CCCCC2)n1` (configuration not stated) gave a pKi of 4.12.

Consider `CSc1nc(N)nc(NC2Cc3ccccc3C2)n1`, for which the pKi is 5.00.

Compound `Nc1ccc(-c2nc(N)nc(NC3Cc4ccccc4C3)n2)cc1` had a pKi of 4.46.

On to `Oc1nc(NC2Cc3ccccc3C2)nc(N2CCCCC2)n1`, for which the pKi is less than 4.00.

`Nc1nc(NC2Cc3ccccc3C2)nc(N2CCC(CO)CC2)n1` had a pKi of 5.05.

As for `Nc1nc(NCCCc2c(O)cc(Cl)cc2Cl)nc(NC2Cc3ccccc3C2)n1`, the pKi is 5.00.
